PfG6PD inh = PfG6PD (Plasmodium falciparum) enzyme inhibition | PfGluPho enzyme, NADPH resazurin-diaphorase fluorescence | inhibition, % at 20 µM | 350,000 tested, 0.78% active | AID 504690;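 active means inhibition reaching at least a set limit at 20 µM in the primary screen, cut at about 59% in these data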
G6PDH counter = counter-screen for G6PDH assay hits: L. mesenteroides G6PDH inhibition. Purified L. mesenteroides G6PDH, diaphorase/resazurin coupled fluorescence, 45 min. inhibition, % at 5 µM. AID 1020. 200,000 tested, 0.12% active
Diaphorase act = activates diaphorase or chemically reduces, flagging diaphorase assay artifacts; Diaphorase/resazurin coupled assay, resorufin fluorescence, 16 min; stronger effect = higher value; 1 = vehicle wells, 0 = NADH-free wells; 190,000 tested, 0.005% active; activation factor at 20 µM;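 active means diaphorase activity raised at least twofold by the compound at 20 µM; inactive means activation factor below 2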
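Material: Clostridium kluyveri diaphorase, purified enzyme; Quantity: enzyme 0.07 U/mL final; Medium: HEPES pH 7.4 buffer with MgCl2 and Tween 20; Dosing: single compound dose of 20 µM, 1% DMSO final; Schedule: 16 min reaction at room temperature; Measured by: red resorufin fluorescence at 544/590 nm excitation/emission.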
Diaphorase inh = diaphorase inhibition or chemical oxidation counter-screen; inhibition, % at 20 µM; diaphorase resazurin-to-resorufin fluorescence, NADH, 16 min; bacterial (C. kluyveri) enzyme, not human; 190,000 tested, 0.69% active; AID 1217;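 active means primary screen inhibition at 20 µM above a set limit, cut at about 50% in these data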
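Test system: bacterial diaphorase enzyme (C. kluyveri); Quantity: 0.14 U/mL diaphorase, enzyme working solution; Times: reaction incubation of 16 min at room temperature; Measured by: fluorescence of resorufin formed from resazurin, Ex 544/Em 590 nm; Benchmarks: positive control minus NADH, DMSO neutral control.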
Lmaj promast = Leishmania major promastigote growth inhibition. Leishmania major promastigotes, resazurin fluorescence viability. AID 1063. inhibition, % at 10 µM. 200,000 tested, 9% active;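 further: promastigotes grown with compound for 44 hours at 28 °C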
Redox H2O2 prof = compounds producing H2O2 with reducing agent – biochemical, NIH compound library profiling, artefact control for MLSCN library redox annotation, primary screen; DTT-dependent redox cycling H2O2, phenol red/HRP absorbance; 100% = 100 µM peroxide control, 0% = buffer; activation, % at 10 µM; 200,000 tested, 0.03% active;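 active means activation of at least 50% relative to the plate's high and low controls in the primary single-dose screen; inactive means activation below 50%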;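 further: compound incubated with DTT at 0.8 mM final as the reducing agent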
Numbers stand for hits. The sample as a whole holds a higher share of hits than the screen did. Unless noted, no stated cut-off is given here; in the data, active means inhibition above about 50%; inactive means the rest.

What do the screens show for `CCOC(=O)Cn1nnnc1CN(Cc1ccc(OC)cc1)Cc1cc2cc(CC)ccc2[nH]c1=O`?
PfG6PD inh: inactive; G6PDH counter: inactive; Diaphorase act: inactive; Diaphorase inh: inactive; Lmaj promast: inactive; Redox H2O2 prof: inactive

What do the screens show for `CCC(c1nnnn1C1CCCC1)N(Cc1cccs1)Cc1cc2cc(C)ccc2[nH]c1=O` (centres undefined)?
PfG6PD inh: inactive; G6PDH counter: inactive; Diaphorase act: inactive; Diaphorase inh: inactive; Lmaj promast: 63; Redox H2O2 prof: inactive

Results for CCCn1c(=N)n(CCOCCOCCn2c(=N)n(CCC)c3ccccc32)c2ccccc21 ?
Lmaj promast: 88; Redox H2O2 prof: inactive

Results for Cc1ccc(C)n1-c1ccc(N2CCOCC2)c(Br)c1 ?
PfG6PD inh: inactive; G6PDH counter: inactive; Diaphorase act: inactive; Diaphorase inh: 56.0; Lmaj promast: inactive; Redox H2O2 prof: inactive

What do the screens show for `CCCOc1ccc(C(=O)C(CN2CCCC2)c2ccccc2)cc1` (centres undefined)?
PfG6PD inh: inactive; G6PDH counter: inactive; Diaphorase act: inactive; Diaphorase inh: inactive; Lmaj promast: 100; Redox H2O2 prof: inactive

What do the screens show for `CCCCC(=O)NC(c1cccc([N+](=O)[O-])c1)c1ccc2cccnc2c1O` (centres undefined)?
PfG6PD inh: inactive

How did CCCCc1ccc(NC(=S)Nc2ccc(Cl)c(S(=O)(=O)N(C)C)c2)cc1 do in these assays?
PfG6PD inh: inactive; G6PDH counter: inactive; Diaphorase act: inactive; Diaphorase inh: inactive; Lmaj promast: 87; Redox H2O2 prof: inactive

How did O=C(CCC1CCCN(Cc2ccc3c(c2)OCCO3)C1)NCc1ccc(F)c(F)c1 (centres undefined) do in these assays?
PfG6PD inh: inactive; G6PDH counter: inactive; Diaphorase act: inactive; Diaphorase inh: inactive; Lmaj promast: 73; Redox H2O2 prof: inactive

How did CCCCN(Cc1ccccc1)S(=O)(=O)c1cc(Br)cc2c1N(C(C)=O)C(C)C2 (centres undefined) do in these assays?
PfG6PD inh: inactive; G6PDH counter: inactive; Diaphorase act: inactive; Diaphorase inh: inactive; Lmaj promast: 98; Redox H2O2 prof: inactive

How did Cn1c(=O)c(C(=O)CCl)c(N)n(Cc2ccccc2)c1=O do in these assays?
PfG6PD inh: inactive; G6PDH counter: inactive; Diaphorase act: inactive; Diaphorase inh: inactive; Lmaj promast: inactive; Redox H2O2 prof: inactive

What do the screens show for `C=CCC[C@@H](Cc1ccc(F)cc1)C(=O)OCCNC(=O)[C@H](CC=C)CC(=O)NCCO`?
PfG6PD inh: inactive

How did CC(=O)NC(=S)NNC(=O)COc1ccc([N+](=O)[O-])cc1 do in these assays?
PfG6PD inh: inactive; G6PDH counter: inactive; Diaphorase act: inactive; Diaphorase inh: inactive; Lmaj promast: inactive; Redox H2O2 prof: inactive

Results for O=S(=O)(c1ccc(OC(F)(F)F)cc1)N1CCC(O)(c2cccc(C(F)(F)F)c2)CC1 ?
PfG6PD inh: inactive

How did CCN(CC)CCCN1C(=O)C(=O)/C(=C(/O)c2ccc(OC)c(Cl)c2)C1c1ccco1 (centres undefined) do in these assays?
G6PDH counter: inactive; Diaphorase act: inactive; Diaphorase inh: inactive

What do the screens show for `COc1ccc(C(CC(=O)NC(C)(C)C)n2cccc2)cc1` (centres undefined)?
PfG6PD inh: inactive; G6PDH counter: inactive; Diaphorase act: inactive; Diaphorase inh: inactive; Lmaj promast: inactive; Redox H2O2 prof: inactive

How did CON(c1nc(N(C)C)nc(N(C)C)n1)S(=O)(=O)c1ccccc1Cl do in these assays?
PfG6PD inh: inactive; G6PDH counter: inactive; Diaphorase act: inactive; Diaphorase inh: inactive; Lmaj promast: 65; Redox H2O2 prof: inactive

Results for O=[N+]([O-])c1ccc(O)c(/C=N/Nc2ccc(Cl)nn2)c1 ?
PfG6PD inh: inactive; G6PDH counter: inactive; Diaphorase act: inactive; Diaphorase inh: inactive; Lmaj promast: 100; Redox H2O2 prof: inactive

What do the screens show for `C/C(=N/NC(=O)c1ccco1)c1cccnc1`?
PfG6PD inh: inactive; G6PDH counter: inactive; Diaphorase act: inactive; Diaphorase inh: inactive; Lmaj promast: inactive; Redox H2O2 prof: inactive

What do the screens show for `COc1cc(/C=N/N=C(N)N)ccc1OCc1ccc(Cl)cc1`?
PfG6PD inh: inactive; G6PDH counter: inactive; Diaphorase act: inactive; Diaphorase inh: inactive; Lmaj promast: 101; Redox H2O2 prof: inactive
